# Assay results of several laboratories.
# Observed: cell growth or viability
SMILES,cell line,test,conditions,IC50
CO[C@H]1/C=C\C=C(/C)C(=O)NC2=CC(=O)C(NCCN(C)C)=C(C[C@@H](C)C[C@H](OC)[C@H](O)[C@@H](C)/C=C(\C)[C@@H]1OC(N)=O)C2=O,HUVEC,MTT,,880 nM
O=C(Nc1cccc2cccnc12)c1cnccn1,HFF-1,MTT,,> 30000 nM
COc1cc(Nc2nccc(-c3cnn4nc(OC)ccc34)n2)cc(C(F)(F)F)c1,NCI-H1048,ATP luminescence,,380 nM
COc1cc2ncnc(Nc3ccc(F)c(Cl)c3)c2cc1NC(=O)N/N=C/CN1CCCC1,PC-3,MTT,72 h,2550 nM
COC1=C2C[C@@H](C)C[C@H](OC)[C@H](O)[C@@H](C)/C=C(\C)[C@H](OC(N)=O)[C@@H](OC)/C=C\C=C(/C)C(=O)NC(=CC1=O)C2=O,HUVEC,MTT,,41 nM
Nc1nc2sc(CCCCCc3ccc(C(=O)N[C@@H](CCC(=O)O)C(=O)O)cc3)cc2c(=O)[nH]1,R2/PCFT4,,"96 h, pH 7.2",> 1000 nM
CC(C)C[C@H](NC(=O)[C@H](Cc1ccccc1)NC(=O)c1cnccn1)B(O)O,NCI-H2286,ATP luminescence,,6.6 nM
O=c1[nH]cc(F)c(=O)[nH]1,HUVEC,MTT,48 h,> 50000 nM
O=C(N/N=C/c1cccn1CCCN1CCOCC1)Nc1cc2c(Nc3ccc(F)c(Cl)c3)ncnc2cc1O[C@H]1CCOC1,PC-3,MTT,72 h,6320 nM
CCCON(Cc1ccc(C(=O)NO)cc1)C(=O)Nc1ccc(N(C)C)cc1,HAL-01,ATP luminescence,72 h,13800 nM
Cn1cc(-c2ccc3c(c2)ncn3-c2ccc(CC(=O)Nc3cc(C(C)(C)C)on3)cc2)cn1,NIH3T3,,,34.4 nM
Nc1nc2sc(CCc3ccc(C(=O)N[C@@H](CCC(=O)O)C(=O)O)cc3)cc2c(=O)[nH]1,R2/PCFT4,,"96 h, pH 7.2",> 1000 nM
COc1cccc2c1C(=O)c1c(O)c3c(c(O)c1C2=O)C[C@@](O)(C(=O)CO)C[C@@H]3O[C@H]1C[C@H](N)[C@H](O)[C@H](C)O1,HUVEC,MTT,48 h,2 µg/mL
Cc1ccc(-c2ccc(O)cc2)c(C(=C2C=CC(=O)C=C2)c2ccc(O)cc2)c1C#Cc1ccc(O)cc1,HUVEC,MTT,48 h,> 50000 nM
O=C(/C=C/C=C/c1ccc2c(c1)OCO2)N1CCCCC1,HUVEC,MTT,48 h,41.6 µg/mL
Nc1nc2sc(CCCCCCc3ccc(C(=O)N[C@@H](CCC(=O)O)C(=O)O)cc3)cc2c(=O)[nH]1,R2/PCFT4,,"96 h, pH 7.2",> 1000 nM
